Results from the EternaBench riboswitch data.

Legend:
[1] = test system: MS2 coat protein; experiment: apparent Kd, MS2 coat protein; higher = weaker binding; RNA-MaP array; tryptophan 2.4 mM where present
Method in brief: (§1)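 Designs were transcribed by stalled E. coli RNA polymerase on Illumina sequencing-chip clusters. They were titrated with SNAP-549-labelled MS2 coat protein from 0.7 or 1.5 nM, doubling to 3 µM, in 100 mM Tris-HCl pH 7.5, 80 mM KCl, 4 mM MgCl2, BSA, DTT, yeast tRNA and Tween-20, without and then with constant ligand. The apparent Kd is the median of filtered per-cluster fits after normalisation of green signal to red-channel RNA signal and control-cluster median Fmax.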

[2] = test system: MS2 coat protein; experiment: apparent Kd, MS2 coat protein; higher = weaker binding; RNA-MaP array; theophylline 2 mM where present; details: designed as: ON switch for theophylline
Method in brief: as §1

[3] = designed as: OFF switch for tryptophan, no ligand
[4] = ligand present: tryptophan, designed as: OFF switch for tryptophan
[5] = designed as: ON switch for tryptophan, no ligand
[6] = ligand present: tryptophan, designed as: ON switch for tryptophan

Sequence: AACAUGAGGAUCACCCAUGUGUCCUCGAAACGAGGACCGGUACGGCCGCCACUCGGCGUAUGUUGACGAAAAGUCAGCAUACGCA
- apparent Kd [1, 3]: 192 nM
- apparent Kd [1, 4]: 737 nM

Sequence: AAUACCGGAUCGGCCGCCACUGGUUGGCCCUGUGUACAUGAGGAUCACCCAUGUCCAUCCCAGACCAGGACCGGGAUCUUUGUGU
- apparent Kd [1, 5]: 15.8 nM
- apparent Kd [1, 6]: 10.4 nM

Sequence: ACCUGCGUUUGUUUCUUUCUGACGCAGGUUCGAGGACCGGUACGGCCGCCACUCGGACAUGAGGAUCACCCAUGUUUGACAUGGG
- apparent Kd [1, 3]: 57.3 nM
- apparent Kd [1, 4]: 17.3 nM

Sequence: AGAAUAUAGUCGGCCGCCACUCUACAUACAUGAGGAUCACCCAUGUUUACAUAGUGAAUAUACAUGAGGACCGGGACAUAGGCAU
- apparent Kd [1, 5]: 21.8 nM
- apparent Kd [1, 6]: 13.4 nM

Sequence: AGAGUCUAGUCGGCCGCCACUCAUGUCCAAAGGACAUGAGGAUCACCCAUGUACCAAUGGUACAUGAGGACCGGGACUGGACUCA
- apparent Kd [1, 5]: 27.7 nM
- apparent Kd [1, 6]: 8.33 nM

Sequence: AGAGUCUAGUCGGCCGCCACUCAUGUCCAAUGGACAUGAGGAUCACCCAUGUACCAAAGGUACAUGAGGACCGGGACUGGACUCA
- apparent Kd [1, 5]: 47.7 nM
- apparent Kd [1, 6]: 7.57 nM

Sequence: AGAGUCUAGUCGGCCGCCACUCAUGUCCAAUGGACAUGAGGAUCACCCAUGUACCGAAGGUACAUGAGGACCGGGACUGGACUCA
- apparent Kd [1, 5]: 153 nM
- apparent Kd [1, 6]: 11.7 nM

Sequence: AGCACUGUGACGGCCGCCACUACAUAACAUGGGUGGUCAGGUUCAUUACAUGAGGAUCACCCAUGUAGGACCGGGUCUCAGUGCA
- apparent Kd [1, 3]: 10.1 nM
- apparent Kd [1, 4]: 8.35 nM

Sequence: AGCACUGUGACGGCCGCCACUAUAUUAGGGUGGUCAGGUUCAUAAAUACAUGAGGAUCACCCAUGUAGGACCGGGUCUCAGUGCA
- apparent Kd [1, 3]: 9.48 nM
- apparent Kd [1, 4]: 9.88 nM

Sequence: AGCCACUCGAACAUGGGUGACGAGUGGCAACGAGGACCGGUACGGCCGCCACUCGAAUAAACAUGAGGAUCACCCAUGUACAAAU
- apparent Kd [1, 5]: 292 nM
- apparent Kd [1, 6]: 214 nM

Sequence: AGCCACUCGAGUGAUCCUCACGAGUGGCUACGAGGACCGGUACGGCCGCCACUCGAAUUAACAUGAGGAUCACCCAUGUAAUCUC
- apparent Kd [1, 5]: 102 nM
- apparent Kd [1, 6]: 45.9 nM

Sequence: CACGAAAGAUCGGCCGCCACUAUUUGAUGUGUUCUUUCACAUGAGGAUCACCCAUGUUCUUAUUUUAGGACCGGGAUUGAGCGUG
- apparent Kd [1, 3]: 94.8 nM
- apparent Kd [1, 4]: 69.3 nM

Sequence: CACGAAAGAUCGGCCGCCACUCAUGUUUCUUACAUGAGGAUCACCCAUGUAUUUUCUUUCUUUUAGAGGACCGGGAUUGAGCGUG
- apparent Kd [1, 5]: 155 nM
- apparent Kd [1, 6]: 29.8 nM

Sequence: CCUAUGCAGUCGGCCGCCACUGAAAACAGCCUCAAAAUAAAUAUAACAUGAGGAUCACCCAUGUACAGGACCGGGACUGUAUAGG
- apparent Kd [1, 3]: 147 nM
- apparent Kd [1, 4]: 79.6 nM

Sequence: CCUAUGCAGUCGGCCGCCACUGAACAUGAGGAUCACCCAUGUAAUUAAAAUUAAGGUCCUAAAAUCAGGACCGGGACUGUAUAGG
- apparent Kd [1, 3]: 38.5 nM
- apparent Kd [1, 4]: 237 nM

Sequence: CCUCAAUAGACGGCCGCCACUGAAACAUGAGGAUACAUGAGGAUCACCCAUGUGGGUGUGUUACGCAGGACCGGGUCAAGACCCG
- apparent Kd [1, 5]: 207 nM
- apparent Kd [1, 6]: 336 nM

Sequence: CGAAUAUAGACGGCCGCCACUCUACAAACAUGAGGAUCACCCAUGUUCACAUAGUGGAAACACAUGAGGACCGGGUCAUAGGCUU
- apparent Kd [1, 5]: 22.6 nM
- apparent Kd [1, 6]: 17.1 nM

Sequence: CGCACAUGAGGAUCACCCAUGUGAGGGCGUCGAGGACCGGUACGGCCGCCACUCGCAGGACAUGAGGAUCACCCAUGUGCCGCCG
- apparent Kd [1, 5]: 116 nM
- apparent Kd [1, 6]: 57.2 nM

Sequence: GCACCAGGUACGGAUACCAGCUGCCAGCGUUACAUGAGGAUCACCCAUGUGAUCUGAAGUAGCCCUUGGCAGCUGUACCUGGUGC
- apparent Kd ([2]; no ligand): 21.2 nM
- apparent Kd ([2]; ligand present: theophylline): 95.9 nM

Sequence: GCACCAGGUACGGAUACCAGCUGCCCGAGAUACAUGAGGAUCACCCAUGUGACCUGGUUUAGCCCUUGGCAGCUGUACCUGGUGC
- apparent Kd ([2]; no ligand): 13.6 nM
- apparent Kd ([2]; ligand present: theophylline): 9.99 nM
